# Experimental data gathered from unrelated publications.
# Protocols differ between the studies behind these lines.
Compound,method,sample,time,pH,solubility
O=C1C=C(N(Cc2ccc(Cl)nc2)CC(F)F)CO1,,water,,pH 7,3000 µg/mL
CC[C@H](C)[C@H](NC(=O)[C@H](CO)NC(=O)[C@H](CCCNC(=N)N)NC(C)=O)C(=O)N[C@H]1CSSC[C@@H](C(=O)N[C@H](C(N)=O)[C@@H](C)O)NC(=O)[C@H](CCCNC(=N)N)NC(=O)[C@H](Cc2c[nH]cn2)NC(=O)[C@H](C)NC(=O)CNC(=O)[C@H](Cc2c[nH]c3ccccc23)NC(=O)[C@H](CC(=O)O)NC(=O)[C@H](CCC(N)=O)NC(=O)[C@H](Cc2ccc3ccccc3c2)NC(=O)[C@H](C(C)C)NC1=O,,PBS,,pH 7.4,2170 µg/mL
COc1cc([C@@H]2c3cc4c(cc3[C@H](O)[C@H]3COC(=O)[C@H]23)OCO4)cc(OC)c1OC,,water,,,2200 µg/mL
CC[C@H](C)[C@H](NC(=O)[C@H](Cc1ccccc1)NC(=O)[C@H](Cc1ccc(O)cc1)NC(=O)[C@@H]1CCCN1C(=O)[C@@H](N)Cc1ccc(O)cc1)C(=O)N1CCC[C@H]1C(=O)N[C@@H](C)C(=O)NCC(=O)N[C@H](CCCCN)C(=O)NCC(=O)N[C@@H](CCC(=O)O)C(=O)N[C@H](C(=O)N[C@@H](CC(N)=O)C(=O)N[C@@H](CC(C)C)[C@@H](O)CC(=O)N[C@H](C(=O)N[C@@H](C)C(=O)N[C@@H](CCC(=O)O)C(=O)N1CCC[C@@H]1C(=O)N[C@@H](CCCCNC(=O)CCC(=O)O[C@H]1CC[C@@]2(C)C(=CC[C@H]3[C@@H]4CC[C@H]([C@H](C)CCCC(C)C)[C@@]4(C)CC[C@@H]32)C1)C(N)=O)C(C)C)C(C)C,,aqueous buffer,,pH 6.5,> 2450 µg/mL
CC[C@H](C)[C@H](NC(C)=O)C(=O)N[C@H]1CSSC[C@@H](C(=O)N[C@H](C(N)=O)[C@@H](C)O)NC(=O)[C@H](CCCNC(=N)N)NC(=O)[C@H](Cc2cnc[nH]2)NC(=O)[C@H](Cc2cccc3ccccc23)NC(=O)CNC(=O)[C@H](Cc2c[nH]c3ccccc23)NC(=O)[C@H](CC(=O)O)NC(=O)[C@H](CCC(N)=O)NC(=O)[C@H](Cc2c[nH]c3ccccc23)NC(=O)[C@H](C(C)C)NC1=O,,PBS,,pH 7.4,150 µg/mL
CNC(=O)O[C@@H](C)/C=C\C(=O)N[C@H]1CC[C@@H](C/C=C(C)/C=C/[C@@H]2C[C@]3(CO3)CC(C)(C)O2)CC1,HPLC,PBS,,,45 µM
COc1ccc2c(c1)NC(=O)CN2c1nc(C)nc2c1CCC2,,aqueous buffer,,pH 7.4,26.4 µg/mL
CCCSc1ccc2nc(NC(=O)OC)[nH]c2c1,,water,24 h,,< 1 µg/mL
C=CC[C@@]1(C)NC(=O)CNC(=O)[C@H](Cc2c[nH]c3ccccc23)NC(=O)[C@H](CC(=O)O)NC(=O)[C@H](CCC(N)=O)NC(=O)[C@H](Cc2c[nH]c3ccccc23)NC(=O)[C@H](C(C)C)NC(=O)[C@@H](NC(=O)[C@@H](NC(C)=O)[C@@H](C)CC)CSSC[C@@H](C(=O)N[C@H](C(N)=O)[C@@H](C)O)NC(=O)[C@H](CCCNC(=N)N)NC(=O)[C@H](Cc2c[nH]cn2)NC1=O,,PBS,,pH 7.4,3350 µg/mL
Clc1ccc(CSc2nnc(-c3ccccn3)n2Cc2ccco2)cc1Cl,,aqueous buffer,,pH 5,< 0.1 µg/mL
